Source: PubChem BioAssay (several laboratories)
Most compounds without a hit are left out; they make up all but 4.5% or so of the library.
CHOP inhibitor – inhibitors of CHOP promoter induction, primary screen, cell-based, unfolded protein response, luciferase reporter. CHO-K1 CHOP-promoter luciferase, tunicamycin-induced, 15-18 h. inhibition, % at 10 µM. 220,000 compounds, 3.8% hits;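 active = compounds that reduced the stress-induced luciferase reporter signal by more than about 70% of percent inhibition, limit read from the data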
UPR CHOP act – activators of apoptotic CHOP UPR arm, primary screen, cell-based, CHO-CHOP luciferase reporter, luminescence, uHTS; UPR activation; percent of tunicamycin response over DMSO baseline; activation, % at 10 µM; 330,000 compounds, 0.34% hits;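 active = at 10 µM dose, activation of 40% or more, normalized to positive control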
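Evaluation: % reporter activation, DMSO baseline versus tunicamycin full activation; System: CHO-CHOP luciferase reporter cell line; Input: 500 cells/well; Incubation: 6 h compound treatment, 37 °C; Measured by: Steady-Glo luciferase luminescence; Dosing: one dose, 10 µM in 0.5% DMSO; Buffer or medium: F12 medium, 10% FBS; Benchmarks: positive tunicamycin 10 µg/mL, negative DMSO alone.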
M18AAP inhibitor – PfM18AAP inhibitors, malaria aminopeptidase, primary screen, biochemical, QFRET, recombinant enzyme | H-Glu-NHMec fluorogenic cleavage | 290,000 compounds, 1.2% hits | M18 aspartyl aminopeptidase (Plasmodium falciparum 3D7) | inhibition, % at 7.35 µM;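 active = inhibition above the campaign mean inhibition over all tested compounds plus 3 SD, cut at about 28% in these data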
HCV NS3 hel inh – inhibitors of HCV NS3 helicase, primary screen, biochemical, Cy5 molecular beacon fluorescence. NS3 helicase DNA unwinding. inhibition, % at 10.9 µM. 290,000 compounds, 0.56% hits. AID 1800, 2009;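 active = inhibition above the mean of all tested compounds plus 3 SD, set per campaign, cut at about 35% in these data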
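Assay system – hepatitis C virus NS3 helicase domain fragment enzyme · Buffer or medium – MOPS pH 6.5, MgCl2, DTT, Tween20, BSA · Reagent – Cy5/quencher beacon DNA duplex and ATP to start · Compound – single 10.9 µM dose · Timing – 1 h at 25 °C · Technique – Cy5 beacon fluorescence read at start and 1 h · Measure – % inhibition of unwinding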
p97 inhibitor – inhibitors of human p97 ATPase, primary screen, biochemical; inhibition, % at 8 µM; AID 1481, 2009; recombinant p97 ATPase, Kinase-Glo ATP luminescence, 3 h; 220,000 compounds, 0.42% hits; Transitional endoplasmic reticulum ATPase (Homo sapiens), P55072; in the data active = inhibition above about 15%
Target sequence (P55072 whole entry, looked up): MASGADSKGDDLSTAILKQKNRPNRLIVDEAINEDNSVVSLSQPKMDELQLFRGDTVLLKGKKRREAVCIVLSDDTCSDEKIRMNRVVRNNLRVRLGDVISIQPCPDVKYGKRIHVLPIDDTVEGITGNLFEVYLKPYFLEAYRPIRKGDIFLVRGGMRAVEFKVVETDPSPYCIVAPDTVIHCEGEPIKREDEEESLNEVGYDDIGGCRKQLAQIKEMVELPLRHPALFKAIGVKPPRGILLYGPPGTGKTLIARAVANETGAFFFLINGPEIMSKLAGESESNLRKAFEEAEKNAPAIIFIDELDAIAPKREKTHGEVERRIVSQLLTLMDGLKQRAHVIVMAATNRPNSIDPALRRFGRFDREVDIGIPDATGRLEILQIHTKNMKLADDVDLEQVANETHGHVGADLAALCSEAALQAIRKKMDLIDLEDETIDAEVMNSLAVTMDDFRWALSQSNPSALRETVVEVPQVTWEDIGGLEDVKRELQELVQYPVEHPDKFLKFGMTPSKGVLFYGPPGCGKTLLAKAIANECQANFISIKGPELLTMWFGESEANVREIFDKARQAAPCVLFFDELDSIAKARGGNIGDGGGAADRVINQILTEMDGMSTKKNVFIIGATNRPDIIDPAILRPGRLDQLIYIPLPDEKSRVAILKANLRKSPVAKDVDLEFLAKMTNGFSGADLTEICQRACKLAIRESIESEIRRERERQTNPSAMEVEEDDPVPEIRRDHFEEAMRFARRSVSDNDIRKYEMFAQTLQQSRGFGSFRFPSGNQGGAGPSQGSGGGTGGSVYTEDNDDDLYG
XBP1 UPR activ – activators of adaptive XBP1 UPR arm, primary screen, cell-based, CHO-XBP1 luciferase reporter, luminescence, uHTS; IRE1-XBP1 UPR activation; percent of tunicamycin response, DMSO as zero; 330,000 compounds, 0.33% hits; AID 463104, 2010; activation, % at 20 µM;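 active = versus positive control, 20 µM dose yields 30% or more activation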
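Assay system: IRE1-XBP1 luciferase reporter CHO line. Input: 1000 cells/well. Buffer or medium: F12 with 10% serum. Doses: 20 µM, 1% DMSO. Times: overnight seeding at 37 °C, 6 h compound treatment at 37 °C. Technique: Steady-Glo luciferase glow luminescence, 10 min after reagent addition.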
NS3 helicase cf – HCV NS3 helicase inhibitors, retest, confirmation, biochemical, Cy5 molecular beacon fluorescence, triplicate; shares compounds with HCV NS3 hel inh; NS3 helicase DNA unwinding; inhibition, % at 10.9 µM; 1,600 compounds, 31% hits;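 active = inhibition above the mean of all tested compounds plus 3 SD, cutoff set per campaign, cut at about 36% in these data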
FID counter trip – compounds displacing fluorescent DNA intercalator, artefact control for HCV NS3 helicase inhibitor project, biochemical, FID fluorescence, triplicate | shares compounds with HCV NS3 hel inh | DNA fluorescent intercalator displacement | inhibition, % at 7.9 µM | 1,600 compounds, 4% hits | AID 1945, 2009; in the data active = inhibition above about 37%;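 also: higher means more displacement of ethidium bromide from the DNA hairpin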
Of the large screens only hits and unclear results are named; the others gave an inactive call (follow-up assays come after a bar, where shown).

COc1ccc(N(CC(=O)Nc2ccccc2OC)S(=O)(=O)c2ccc(OC)c(OC)c2)cc1	none (no result: CHOP inhibitor, p97 inhibitor)
Cn1ccnc1C(O)c1cccc(OCc2ccccc2)c1 (configuration not stated)	none (no result: CHOP inhibitor, p97 inhibitor)
Cc1c(C(=O)O)sc2nc(/C=C/c3cccc(F)c3)[nH]c(=O)c12	HCV NS3 hel inh 63 (no result: CHOP inhibitor, p97 inhibitor) | NS3 helicase cf inactive | FID counter trip inactive
Cc1ccc(S(=O)(=O)N(Cc2ccc(Cl)cc2)c2ccccc2C(=O)O)cc1	HCV NS3 hel inh 36 (no result: CHOP inhibitor, p97 inhibitor) | NS3 helicase cf 41 | FID counter trip inactive
C=C(C)COc1ccc2c(C)c(C)c(=O)oc2c1OCC(=C)C	none
COc1cccc(C2CC(=O)Nc3cc4c(cc32)CCC4)c1 (configuration not stated)	none
Cc1cccc(-n2nc3c(c2NC(=O)C(C)C)CSC3)c1	none (no result: CHOP inhibitor, p97 inhibitor)
CCOC(=O)CC(=O)CSc1nc(N)c(C#N)c(-c2ccc(F)cc2)c1C#N	HCV NS3 hel inh 57 | NS3 helicase cf inactive | FID counter trip inactive
Cc1ccc(Nc2cccccc2=O)cc1	HCV NS3 hel inh 45 | NS3 helicase cf inactive | FID counter trip inactive
O=C(c1ccccc1)N1CCN(C(=O)c2nn3c(C(F)(F)F)cc(-c4ccco4)nc3c2Br)CC1	HCV NS3 hel inh 47 (no result: CHOP inhibitor, p97 inhibitor) | NS3 helicase cf inactive | FID counter trip inactive
CC1CN(c2ccc(NC(=O)c3ccco3)cc2C(=O)O)CC(C)O1 (configuration not stated)	none
COc1ccc(NS(=O)(=O)c2cccc(NC(=O)c3ccc(Cl)nc3)c2)cc1	none
Cc1ccc(C(=O)CCC(=O)Nc2ccccc2C)c(C)c1	none (no result: CHOP inhibitor, p97 inhibitor)
COC(=O)C1CN(C(=O)COc2ccc(C)c(C)c2)c2ccccc2O1 (configuration not stated)	none (no result: CHOP inhibitor, p97 inhibitor)
CC(C)(C)C1CCc2[nH]nc(C(=O)O)c2C1 (configuration not stated)	HCV NS3 hel inh 37 | NS3 helicase cf inactive | FID counter trip inactive
CCSc1nc2c(c(=O)[nH]1)C(c1cccnc1)C(C(=O)OC)=C(C)N2 (configuration not stated)	HCV NS3 hel inh 39 | NS3 helicase cf inactive | FID counter trip inactive
Cc1ccc(Oc2ccc(OCC(=O)NC(CC(C)C)C(=O)O)cc2)cc1 (configuration not stated)	HCV NS3 hel inh 45 | NS3 helicase cf 39 | FID counter trip inactive
Cc1ccc(S(=O)(=O)NCC(C)n2nc(C)cc2C)cc1 (configuration not stated)	none (no result: CHOP inhibitor, p97 inhibitor)
Cc1ccc(C(=O)Nc2nnc(-c3ccncc3)o2)cc1	none
O=C(COC(=O)/C=C/c1ccccc1)NCCc1ccc(F)cc1	none (no result: CHOP inhibitor, M18AAP inhibitor, HCV NS3 hel inh, p97 inhibitor)
Cc1c(NC(=O)c2nn3c(C(F)(F)F)cc(-c4ccccc4)nc3c2Cl)c(=O)n(-c2ccccc2)n1C	HCV NS3 hel inh 37 | NS3 helicase cf inactive | FID counter trip inactive
CC1CN(C(c2cccs2)c2sc3ncnn3c2O)CC(C)O1 (configuration not stated)	none
CC(O)(CS(=O)(=O)Cc1ccc(Cl)cc1)C(=O)Nc1cccc(C(F)(F)F)c1 (configuration not stated)	none
Cc1c(CC(=O)O)c(=O)oc2cc(OCc3ccc(F)cc3Cl)ccc12	HCV NS3 hel inh 48 (no result: CHOP inhibitor, p97 inhibitor) | NS3 helicase cf 51 | FID counter trip inactive
CCOC(=O)/C(=N\Nc1cc(Cl)ccc1Cl)N1CC(C)OC(C)C1 (configuration not stated)	none
Cc1ccc(-n2c(C)nc3c(cnn3-c3ccc(F)cc3)c2=O)cc1C	none
N#CC1=C(S)N(c2ccccc2)C(c2ccc(-c3cccc(Cl)c3)o2)NC1=O (configuration not stated)	HCV NS3 hel inh 36 | NS3 helicase cf 60 | FID counter trip inactive
COc1cc(OC)c(OC)cc1/C=C(\C#N)C(=O)NCc1cccs1	none (no result: CHOP inhibitor, p97 inhibitor)
Cc1cccc(CSc2nc3sc(C)c(C)c3c(=O)n2Cc2ccco2)c1	HCV NS3 hel inh 39 | NS3 helicase cf inactive | FID counter trip inactive
COc1ccc(/C=C\c2onc(C)c2S(=O)(=O)N2CCC(C(=O)NCc3ccco3)CC2)cc1	HCV NS3 hel inh 50 | NS3 helicase cf inactive | FID counter trip inactive
O=C(C(Cc1ccccc1)n1cccc1)N1CCN(Cc2ccccc2)CC1 (configuration not stated)	HCV NS3 hel inh 42 | NS3 helicase cf inactive | FID counter trip inactive
CCOC(=O)Cc1csc(NC(=O)COc2ccc(C)cc2)n1	none
O=C(Nc1ccc(OC(F)(F)F)cc1)c1cnccn1	none (no result: CHOP inhibitor, p97 inhibitor)
Cc1occc1-c1nnc(SCC(=O)N2CCCc3ccccc32)n1Cc1ccco1	HCV NS3 hel inh 45 | NS3 helicase cf inactive | FID counter trip inactive
Cc1ccccc1NC1c2ccccc2C(=O)N1Cc1ccco1 (configuration not stated)	HCV NS3 hel inh 41 | NS3 helicase cf inactive | FID counter trip inactive
Cc1ccc(SCc2cc(=O)[nH]c(Nc3nc(C)c4ccc(C)cc4n3)n2)cc1	none
CC(C)=C(NC(=O)c1ccccc1)C(=O)Nc1cccc(C(=O)O)c1	none
Cc1ccc(CNC(=O)CS(=O)(=O)Cc2nc(-c3ccc(C)cc3)oc2C)cc1	HCV NS3 hel inh 41 (no result: CHOP inhibitor, p97 inhibitor) | NS3 helicase cf inactive | FID counter trip inactive
COc1ccc(C(=O)Nn2cnnc2)cc1	none
Cc1ccc(OCc2n[nH]c(=S)n2-c2ccc(Br)cc2)cc1	HCV NS3 hel inh 37 (no result: CHOP inhibitor, p97 inhibitor) | NS3 helicase cf inactive | FID counter trip inactive
O=C(CN1CCC(C(=O)O)CC1)Nc1ccccc1Oc1ccccc1	HCV NS3 hel inh 37 | NS3 helicase cf inactive | FID counter trip inactive
Oc1c(Br)cc(/C=N/n2c(-c3ccccc3)n[nH]c2=S)c(Br)c1O	M18AAP inhibitor 33, HCV NS3 hel inh 39 (no result: CHOP inhibitor, UPR CHOP act, p97 inhibitor, XBP1 UPR activ) | NS3 helicase cf 65 | FID counter trip inactive
CCOC(=O)/C(C#N)=C/c1cc2cc(C)c(C)cc2nc1Cl	none
Cc1ccc(OCC(=O)Nc2nnc(S(=O)(=O)N3CCC(C)CC3)s2)cc1	HCV NS3 hel inh 36 (no result: CHOP inhibitor, p97 inhibitor) | NS3 helicase cf inactive | FID counter trip inactive
